Test results reported in ChEMBL document CHEMBL3272327, “Hypocholesterolemic activity of 1,3-bis(substituted phenoxy)-2-propanones” (J Med Chem, 1976).

Tests used:
Rattus norvegicus [1] = experiment: Effect on vesicular gland weight in rat at 5 mg/kg/day administered for 16 days measured 24 hrs after last drug dosage relative to total body weight (reference value: 0.10 +/- 0.04%); assay type: ADME, organism-based; conditions: in vivo
Rattus norvegicus [2] = experiment: Hypocholesterolemic activity in [14C]palmitic acid-treated rat assessed as decrease in 14C fatty acid incorporation into triglyceride fraction in liver at 10 mg/kg/day administered for 1 week by scintillation counting analysis; assay type: functional; parameters: scale not given: the % may be the effect or the level left
Rattus norvegicus [3] = experiment: Effect on heart weight in rat at 5 mg/kg/day administered for 16 days measured 24 hrs after last drug dosage relative to total body weight (reference value: 0.37 +/- 0.04%); assay type: ADME, organism-based; conditions: in vivo
Rattus norvegicus [4] = experiment: Effect on body weight in rat at 5 mg/kg/day administered for 16 days measured on day 7 (reference value: 173 +/- 12 gms); assay type: ADME, organism-based; conditions: in vivo, 384 h
Procedure, shortened: (§1)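 Male Sprague-Dawley rats with chow and water ad libitum. Compound suspended in 1% CMC-water and given orally by intubation needle at 11:00 a.m., 1, 5, 10 or 50 mg/kg/day, for 16 days. Body weight (g) recorded on days 0, 7 and 16. N = 8.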

Rattus norvegicus [5] = experiment: Hypocholesterolemic activity in rat assessed as serum triglyceride level at 10 mg/kg/day administered for 8 days (reference value: 100 +/- 15%); assay type: functional
Procedure, shortened: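 Male Sprague-Dawley rats dosed orally at 10 mg/kg/day in 1% CMC. Serum triglycerides were measured with a stat pack kit after 8 days of dosing. Expressed as percent of vehicle control, N = 8; Student's t test.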

Rattus norvegicus [6] = experiment: Effect on kidney weight in rat at 10 mg/kg/day administered for 16 days measured 24 hrs after last drug dosage relative to total body weight (reference value: 0.92 to 0.96%); assay type: ADME, organism-based; conditions: in vivo
Rattus norvegicus [7] = experiment: Effect on body weight in rat at 10 mg/kg/day administered for 16 days measured on day 16 (reference value: 233 +/- 16 gms); assay type: ADME, organism-based; conditions: in vivo, 384 h; procedure, shortened: as §1
Rattus norvegicus [8] = experiment: Hypocholesterolemic activity in Sprague-Dawley rat assessed as serum cholesterol level at 5 mg/kg/day, po administered via intubation measured on day 4 by Liebermann-Burchard reaction (reference value: 100 +/- 7%); assay type: functional
Rattus norvegicus [9] = experiment: Hypocholesterolemic activity in Sprague-Dawley rat assessed as serum cholesterol level at 10 mg/kg/day, po administered via intubation measured on day 4 by Liebermann-Burchard reaction (reference value: 100%); assay type: functional
Rattus norvegicus [10] = experiment: Hypocholesterolemic activity in Sprague-Dawley rat assessed as serum cholesterol level at 10 mg/kg/day, po administered via intubation measured on day 10 by Liebermann-Burchard reaction (reference value: 100%); assay type: functional
Rattus norvegicus [11] = experiment: Hypocholesterolemic activity in Sprague-Dawley rat assessed as serum cholesterol level at 50 mg/kg/day, po administered via intubation measured on day 10 by Liebermann-Burchard reaction (reference value: 100 +/- 7%); assay type: functional
Rattus norvegicus [12] = experiment: Hypocholesterolemic activity in rat assessed as [14C]cholesterol level in blood at 10 mg/kg/day administered for 1 week measured after 22 hrs on day 7 by scintillation counting analysis (reference value: 0.01 +/- 0.01%); assay type: functional
Procedure, shortened: (§2)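 Male rats were dosed orally for 1 week (10 mg/kg/day) or with 1% CMC. On day 7 they received 5 μCi [4-14C]cholesterol orally and were killed after 22 hr. Organs were homogenized (10% in water); 0.1-cc aliquots of homogenate, urine, blood or feces were digested with Protosol. Samples were counted in toluene/Triton X-100 (2:1) scintillant with 0.4% PPO and 0.01% POPOP. Results are % of dose per tissue, N = 6.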

Rattus norvegicus [13] = experiment: Uterotrophic activity in ovariectomized Sprague-Dawley rat assessed as uterine weight administered for 3 days (reference value: 100 +/- 27%); assay type: organism-based, Uterus; conditions: in vivo, 72 h
Rattus norvegicus [14] = experiment: Effect on body weight in rat at 1 mg/kg/day administered for 16 days measured on day 16 (reference value: 233 +/- 16 gms); assay type: ADME, organism-based; conditions: in vivo, 384 h; procedure, shortened: as §1
Rattus norvegicus [15] = experiment: Effect on liver weight in rat at 10 mg/kg/day administered for 16 days measured 24 hrs after last drug dosage relative to total body weight (reference value: 4.22 to 4.54%); assay type: ADME, organism-based; conditions: in vivo
Rattus norvegicus [16] = experiment: Effect on body weight in rat at 5 mg/kg/day administered for 16 days measured on day 16 (reference value: 233 +/- 16 gms); assay type: ADME, organism-based; conditions: in vivo, 384 h; procedure, shortened: as §1
Rattus norvegicus [17] = experiment: Effect on spleen weight in rat at 5 mg/kg/day administered for 16 days measured 24 hrs after last drug dosage relative to total body weight (reference value: 0.55 +/- 0.12%); assay type: ADME, organism-based; conditions: in vivo
Rattus norvegicus [18] = experiment: Hypocholesterolemic activity in rat assessed as [14C]cholesterol level in kidney at 10 mg/kg/day administered for 1 week measured after 22 hrs on day 7 by scintillation counting analysis (reference value: 0.69 +/- 0.27%); assay type: functional; procedure, shortened: as §2
Rattus norvegicus [19] = experiment: Hypocholesterolemic activity in rat assessed as [14C]palmitic acid level in liver at 10 mg/kg/day administered for 1 week measured after 22 hrs on day 7 by scintillation counting analysis (reference value: 8.06 +/- 1.33%); assay type: functional
Procedure, shortened: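 Male Sprague-Dawley rats on lab chow dosed orally once daily for 1 week at 10 mg/kg/day, suspended in 1% CMC, or given vehicle alone. On day 7, 5 μCi [1-14C]palmitic acid given orally. Killed after 22 hr; organs made into 10% water homogenates. Aliquots of 0.1 cc of homogenate, urine, blood or feces were digested and scintillation counted. Output is % of dose per tissue, N = 6.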

Rattus norvegicus [20] = experiment: Effect on food intake in rat at 1 mg/kg/day measured during second week (reference value: 23.4 +/- 1.8 gms); assay type: ADME, organism-based; conditions: in vivo
Procedure, shortened: (§3)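 Male rats dosed orally at 1, 5, 10 or 50 mg/kg/day in 1% CMC. Average food intake in grams per rat per week measured over a 2-week period, first and second weeks reported separately. N = 8, Student's t test against the 1% CMC control.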

Rattus norvegicus [21] = experiment: Effect on vesicular gland weight in rat at 10 mg/kg/day administered for 16 days measured 24 hrs after last drug dosage relative to total body weight (reference value: 0.10 to 0.11%); assay type: ADME, organism-based; conditions: in vivo
Rattus norvegicus [22] = experiment: Hypocholesterolemic activity in Sprague-Dawley rat assessed as serum cholesterol level at 5 mg/kg/day, po administered via intubation measured on day 16 by Liebermann-Burchard reaction (reference value: 100 +/- 8%); assay type: functional
Rattus norvegicus [23] = experiment: Effect on heart weight in rat at 50 mg/kg/day administered for 16 days measured 24 hrs after last drug dosage relative to total body weight (reference value: 0.37 +/- 0.04%); assay type: ADME, organism-based; conditions: in vivo
Rattus norvegicus [24] = experiment: Effect on vas deferens and epididymis weight in rat at 5 mg/kg/day administered for 16 days measured 24 hrs after last drug dosage relative to total body weight (reference value: 0.22 +/- 0.04%); assay type: ADME, organism-based; conditions: in vivo
Rattus norvegicus [25] = experiment: Increase in lipase level in rat serum at 10 mg/kg/day administered for 16 days (reference value: 100 +/- 39%); assay type: functional
Procedure, shortened: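 Male Sprague-Dawley rats dosed orally at 10 mg/kg/day in 1% CMC for 16 days. Serum lipase was measured with a commercial serum lipase kit. Expressed as percent of vehicle control, N = 8.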

Rattus norvegicus [26] = experiment: Effect on body weight in rat at 50 mg/kg/day administered for 16 days measured on day 7 (reference value: 173 +/- 12 gms); assay type: ADME, organism-based; conditions: in vivo, 384 h; procedure, shortened: as §1
Rattus norvegicus [27] = experiment: Effect on food intake in rat at 10 mg/kg/day measured during second week (reference value: 23.4 +/- 1.8 gms); assay type: ADME, organism-based; conditions: in vivo; procedure, shortened: as §3
Rattus norvegicus [28] = experiment: Effect on food intake in rat at 10 mg/kg/day measured during first week (reference value: 19.1 +/- 1.7 gms); assay type: ADME, organism-based; conditions: in vivo; procedure, shortened: as §3

## Cc1ccc(OCC(=O)COc2ccc(C)cc2)cc1
Rattus norvegicus [1]
  Activity: 0.13%
Rattus norvegicus [2]
  Activity: 53%
Rattus norvegicus [3]
  Activity: 0.43%
Rattus norvegicus [4]
  Activity: 168 g
Rattus norvegicus [5]
  Activity: 70%
Rattus norvegicus [6]
  Activity: 0.93%
Rattus norvegicus [7]
  Activity: 234 g
Rattus norvegicus [8]
  Activity: 74%
Rattus norvegicus [9]
  Activity: 77%
Rattus norvegicus [10]
  Activity: 50%
Rattus norvegicus [11]
  Activity: 46%
Rattus norvegicus [12]
  Activity: 0.01%
Rattus norvegicus [13]
  Activity: 82%
Rattus norvegicus [14]
  Activity: 234 g
Rattus norvegicus [15]
  Activity: 4.65%
Rattus norvegicus [16]
  Activity: 241 g
Rattus norvegicus [17]
  Activity: 0.44%
Rattus norvegicus [18]
  Activity: 1.29%
Rattus norvegicus [19]
  Activity: 9.26%
Rattus norvegicus [20]
  Activity: 29.2 g
Rattus norvegicus [21]
  Activity: 0.11%
Rattus norvegicus [22]
  Activity: 56%
Rattus norvegicus [23]
  Activity: 0.4%
Rattus norvegicus [24]
  Activity: 0.21%
Rattus norvegicus [25]
  Activity: 222%
Rattus norvegicus [26]
  Activity: 171 g
Rattus norvegicus [27]
  Activity: 28.6 g
Rattus norvegicus [28]
  Activity: 18.2 g
